Screening results as filed in PubChem BioAssay.
In the library only some 2.3% were active in any assay of this set; here they are far more common.
GSTO1 counter: GSTO1 inhibition, counter-screen for RBBP9 inhibitors | hit rate 1.1% among 300,000 | P78417 | inhibition, % at 5.96 µM | AID 1974 | recombinant GSTO1, activity-based probe fluorescence polarization;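 active means inhibition above the campaign mean inhibition plus 3 SD, cut at about 35% in these data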;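 further: 0% = GSTO1-1 with DMSO and 100% = wells lacking GSTO1-1 enzyme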
PRMT1 inh: inhibitors of human PRMT1 | hit rate 1.3% among 370,000 | recombinant PRMT1, activity-based probe fluorescence polarization | inhibition, % at 2.79 µM;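 active means inhibition above about 21% made by adding two undisclosed values, limit read from the data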
PME-1 primary: blocks human protein phosphatase methylesterase 1. Q9Y570. recombinant PME-1, FP-Rh probe fluorescence polarization. inhibition, % at 5.9 µM. hit rate 0.53% among 320,000. AID 2130;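 active means inhibition above the campaign mean of all compounds plus 3 SD, cut at about 26% in these data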;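 further: competitive labeling of PME-1 active site by serine hydrolase directed probe; 0% = PME-1 with DMSO and 100% = wells lacking PME-1 enzyme; inhibitors block probe labeling so polarization falls and inhibition rises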
Target sequence (Q9Y570 whole entry, looked up): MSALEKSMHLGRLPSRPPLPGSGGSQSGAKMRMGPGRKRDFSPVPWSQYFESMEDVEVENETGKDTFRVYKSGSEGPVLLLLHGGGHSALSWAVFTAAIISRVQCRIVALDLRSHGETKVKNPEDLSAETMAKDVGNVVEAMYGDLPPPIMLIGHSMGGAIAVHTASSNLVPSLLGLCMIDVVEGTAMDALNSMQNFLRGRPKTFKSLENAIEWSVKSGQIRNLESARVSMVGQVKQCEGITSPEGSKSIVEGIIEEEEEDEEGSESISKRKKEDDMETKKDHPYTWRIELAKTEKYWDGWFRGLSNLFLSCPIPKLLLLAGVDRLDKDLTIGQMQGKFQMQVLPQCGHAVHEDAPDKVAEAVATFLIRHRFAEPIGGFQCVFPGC
RBBP9 inh: human RBBP9 hydrolase inhibition. O75884. recombinant RBBP9, FP-Rh probe fluorescence polarization. inhibition, % at 7.94 µM. hit rate 0.2% among 220,000. AID 1515;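 active means inhibition above the campaign mean of all tested compounds plus 3 SD, cut at about 14% in these data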;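 further: plate controls were DMSO wells with RBBP9 for no effect and wells lacking RBBP9 protein for full effect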
Target sequence (O75884 whole entry, looked up): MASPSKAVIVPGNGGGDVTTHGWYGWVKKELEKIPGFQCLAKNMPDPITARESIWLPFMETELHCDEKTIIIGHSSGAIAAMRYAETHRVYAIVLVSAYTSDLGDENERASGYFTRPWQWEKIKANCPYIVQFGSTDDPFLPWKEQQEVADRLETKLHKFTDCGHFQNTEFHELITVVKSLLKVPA
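Measured by – fluorescence polarization · Test system – RBBP9 protein · Input – 2.5 µM RBBP9 dispensing solution, before mixing · Measure – percent inhibition from mP, scaled between DMSO and no-protein wells · Benchmarks – DMSO-treated enzyme wells and wells lacking RBBP9 · Times – preincubation 30 min plus labeling 45 min at 25 °C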
PAD4 inh: inhibitors of human PAD4. recombinant PAD4, RCA probe fluorescence polarization. AID 485272. inhibition, % at 6.36 µM. hit rate 0.41% among 330,000. Q9UM07;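 active means percent inhibition above a cutoff equal to the mean of all tested compounds plus 3 SD, cut at about 15% in these data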;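 further: 0% = PAD4 with RCA probe and DMSO and 100% = probe without PAD4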
Fam108B inh: Fam108B inhibition, counter-screen for RBBP9 inhibitors; recombinant Fam108B, FP-Rh probe fluorescence polarization; inhibition, % at 9.51 µM; hit rate 0.33% among 300,000; AID 1947;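 active means inhibition above the screen mean inhibition plus 3 SD, computed separately per campaign, cut at about 18% in these data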;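 further: inhibitors lower polarization as less probe binds the enzyme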
GSTO1 confirm: confirmation of human GSTO1 inhibitors | shares compounds with GSTO1 counter | recombinant GSTO1, probe fluorescence polarization | inhibition, % at 5.96 µM | hit rate 54% among 2,400 | AID 2176;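 active means inhibition above the primary screen's cutoff, its mean inhibition plus 3 SD, cut at about 35% in these data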;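 further: loss of polarization as inhibitors block binding of rhodamine sulfonate ester activity probe; 0% = GSTO1 with DMSO and 100% = wells lacking GSTO1 enzyme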
PAD4 confirm: PAD4 (human) inhibition, confirmed | hit rate 28% among 1,200 | recombinant PAD4, RCA probe fluorescence polarization | shares compounds with PAD4 inh | inhibition, % at 6.36 µM | AID 488796;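 active means mean inhibition across replicates above the hit cutoff set by the earlier primary screen, cut at about 15% in these data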;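 further: inhibitors block active-site labeling by the probe so polarization falls; 0% = PAD4 with probe and DMSO and 100% = probe without PAD4 enzyme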
Numbers without * were called inactive; · = no result given.

SMILES | GSTO1 counter | PRMT1 inh | PME-1 primary | RBBP9 inh | PAD4 inh | Fam108B inh | PAD4 confirm | others
CNC(=O)c1c(C)[nH]c(=S)c(C#N)c1-c1ccco1 | 7.7 | 34.1* | 6.9 | -3.6 | 26.0* | -3.8 | 3.2
CC(OC(=O)c1nc(Cl)ccc1Cl)C(=O)NC1CCCCC1C (stereo not drawn) | · | 3.9 | 16.0 | · | 25.1* | · | 4.4
CCN1CCN(C(=O)Nc2ccc(Cc3ccc(NC(=O)N4CCN(CC)CC4)cc3)cc2)CC1 | 3.1 | -2.4 | -4.0 | -3.9 | 0.2 | 0.3 | ·
NC(=O)c1ccc(NC(=O)COC(=O)c2ccc3ccccc3n2)cc1 | · | 1.9 | · | · | 1.6 | · | ·
COc1cccc(/C=C2/CN(C)CC3=C2OC(N)=C(C#N)C3c2cccc(OC)c2)c1 (stereo not drawn) | 12.0 | -4.2 | -2.1 | -4.0 | 60.9* | 0.3 | 12.8
O=S(=O)(c1cccc(Cl)c1)N1CCN(S(=O)(=O)c2ccc3c(c2)OCCO3)CC1 | · | -2.4 | · | · | -2.2 | · | ·
COc1ccc2ccc3c(c2c1)N=C[C@]1(O3)N(C)c2ccccc2C1(C)C | 85.8* | 3.5 | 44.6* | -5.6 | 52.5* | -0.7 | 5.5 | GSTO1 confirm=4.1
Cc1c(NC(=O)Nc2cccc(F)c2)c(=O)n(-c2ccccc2)n1C | 1.8 | 1.9 | 1.7 | · | -1.9 | 2.4 | ·
Cc1cc(C)nc(SCC(=O)Nc2ccnc3ccccc23)n1 | -4.5 | 1.3 | -2.3 | -8.9 | -0.1 | -1.8 | ·
Cc1ccc(C=Nc2ccc(N(C)C)cc2)o1 | 82.6* | 12.3 | 7.1 | 4.0 | 25.5* | 4.4 | -9.1 | GSTO1 confirm=1.9
CCN(CC)C(=S)SCC(=O)Nc1ccc(S(N)(=O)=O)cc1 | -5.8 | -4.2 | -6.9 | -3.6 | -5.9 | -3.7 | ·
CCCSc1nnc(Sc2nnnn2-c2ccccc2)s1 | 2.6 | 0.7 | -0.6 | -1.0 | 35.3* | -1.1 | 19.7*
COc1ccc(-c2ncn(CCC#N)c2[N+](=O)[O-])cc1 | 4.6 | -2.6 | 0.6 | -9.2 | -3.5 | 1.2 | ·
CCN(CC)S(=O)(=O)c1ccc(C(=O)NNc2nc(-c3ccccc3)c3cc(Br)ccc3n2)cc1 | -8.9 | -0.1 | -18.4 | -8.1 | -1.4 | -9.0 | ·
Cc1ccc(C2=Nc3ccccc3SC(c3cccc([N+](=O)[O-])c3)C2)cc1 (stereo not drawn) | 6.1 | 76.1* | -4.7 | -10.2 | 18.2* | -5.6 | -5.7
Cn1c(/C(C#N)=C/c2ccc(-c3ccc(S(N)(=O)=O)cc3)o2)nc2ccccc21 | -13.4 | 1.9 | 5.4 | -13.1 | 27.7* | 2.3 | 20.8*
NN=C1C(=O)c2cccc3cccc1c23 | · | 3.8 | · | · | · | · | ·
CCn1c2ccccc2c2cc(/C(C)=N/O)ccc21 | 6.0 | 0.3 | -2.1 | -8.9 | 15.9* | 1.2 | -0.4
CN(C(=O)c1ccc(NC(=O)Cc2cccc([N+](=O)[O-])c2)cc1)C1CC1 | · | 0.4 | 3.8 | · | 35.1* | · | 3.9
CCOC(=O)N(CC)OC(=O)Nc1ccc(Cl)cc1 | 1.7 | 6.2 | 6.8 | -6.4 | -1.3 | -1.6 | ·
COc1cc(NC(=O)[C@@H](Cc2ccccc2)NC(=O)[C@H]2O[C@@H](n3ccc(N)nc3=O)[C@H](O)[C@@H]2O)cc(OC)c1OC | · | 3.8 | · | · | · | · | ·
CCOC(=O)c1c(-n2cnnn2)sc2c1CCCC2 | 9.8 | -3.6 | 5.2 | -6.3 | -2.5 | -3.4 | ·
Fc1ccc(C2=Nc3cccc4cccc(c34)N2)cc1 | 9.8 | 5.1 | 2.8 | -5.6 | -3.6 | 7.5 | ·
COC(=O)c1ccc2c(c1)SC1=C(CCCC1=O)N2 | 15.5 | 25.0* | 28.8* | 1.2 | 42.6* | 17.8 | 39.5*
CCCCS(=O)(=O)c1sc2nc3c(cc2c1N)CCCC3 | -2.0 | -1.5 | 4.0 | -6.5 | 1.3 | 4.6 | ·
CC(=O)c1cccc(NC(=S)NC2CCCCC2)c1 | 24.4 | 4.7 | 0.6 | -3.4 | 33.1* | 5.9 | 6.7
Cc1cc(C)c2c(c1)-c1c(ssc1=S)C(C)(C)N2C(=O)CSc1nncn1C | -6.5 | 7.6 | 0.7 | -7.3 | 33.8* | -0.9 | 31.6*
N#CCCCN1C(=O)C(O)(CC(=O)c2ccc3c(c2)OCCO3)c2ccccc21 (stereo not drawn) | 12.0 | 1.9 | -0.9 | -7.4 | -2.4 | -3.5 | ·
O=C1N/C(=C\c2ccc(O)cc2)C(=O)c2ccccc21 | 75.1* | · | 15.2 | -12.1 | 30.2* | 9.4 | -3.1 | GSTO1 confirm=79.3*
